Source: ChEMBL document CHEMBL1131342, “Design, synthesis, and antiviral activity of alpha-nucleosides: D- and L-isomers of lyxofuranosyl- and (5-deoxylyxofuranosyl)benzimidazoles” (J Med Chem, 1998)

Assays:
Human betaherpesvirus 5 [1] = test: Antiviral activity assayed by ability to inhibit Towne strain of HCMV virus; format: functional, organism-based
Procedure, shortened: (§1)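 HFF monolayers in 24-well dishes infected with about 100 pfu HCMV/cm² (Towne or AD169). After adsorption, compound in growth medium at four to eight concentrations, duplicate wells, 7 days at 37 °C. Crystal violet stain, microscopic plaques counted, percent reduction vs no drug. IC50 from regression on log concentration; ganciclovir control.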

Human betaherpesvirus 5 [2] = test: Compound was evaluated for the Antiviral activity against the AD169 strain of HCMV virus.; format: functional, organism-based; procedure, shortened: as §1
Human betaherpesvirus 5 [3] = test: Compounds was evaluated for the Antiviral activity against the AD169 strain of HCMV virus.; format: functional, organism-based; procedure, shortened: as §1
Human betaherpesvirus 5 [4] = test: Compound was evaluated for the Yield reduction assays on HCMV virus,; format: functional
Procedure, shortened: (§2)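 HFF cells in 96-well plates inoculated with HCMV at moi 0.5–1 pfu/cell. Compound in duplicate at 100 to 0.14 μM (1:3 serial dilutions), 7 days at 37 °C, then one freeze–thaw. Progeny titred by serial 1:3 dilution onto fresh HFF monolayers with plaque counting. IC90 from linear regression vs log concentration; ganciclovir control.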

Homo sapiens = species on record: Homo sapiens; test: Compound was evaluated for the cytotoxicity scored on HFF cells at time of HCMV plaque enumeration.; format: functional
Procedure, shortened: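 Stationary HFF cells not affected by virus, inspected microscopically for visual cytotoxicity at the time of HCMV plaque counting (7 days, 37 °C). Duplicate experiments.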

KB = test: Compound was evaluated for the cytotoxicity by the inhibition of KB cell growth.; format: functional, cell-based; conditions: Homo sapiens
Procedure, shortened: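 KB cells plated at 3000–5000 cells/well and incubated overnight. Compound added in quadruplicate at six to eight concentrations, 48 h at 37 °C under CO₂, spanning two population doublings. Ethanol fixation, 0.1% crystal violet stain, dye eluted with acidified ethanol, absorbance at 570 nm. IC50 by regression on log concentration; 2-acetylpyridine thiosemicarbazone control.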

Human betaherpesvirus 5 [5] = test: Compound was evaluated for its antiviral activity against HCMV virus using Yield reduction assay.
Human alphaherpesvirus 1 [6] = test: Antiviral activity evaluated by their ability to inhibit the KOS strain of herpes simplex virus type-1 (HSV-1).ELISA was used
Human betaherpesvirus 5 [7] = test: Compound was evaluated for its antiviral activity by its ability to inhibit Towne strain of HCMV virus.The plaque assay was used; format: functional, organism-based; procedure, shortened: as §1
Human alphaherpesvirus 1 [8] = test: Antiviral activity against KOS strain of herpes simplex virus type-1 (HSV-1).ELISA was used
Human betaherpesvirus 5 [9] = test: Compound was evaluated for antiviral activity against HCMV virus using yield reduction assay.; format: functional; procedure, shortened: as §2
Human alphaherpesvirus 1 [10] = test: Antiviral activity evaluated by its ability to inhibit the KOS strain of herpes simplex virus type-1 (HSV-1).ELISA was used

In the case of `OC[C@H]1O[C@@H](n2c(Cl)nc3cc(Cl)c(Cl)cc32)[C@H](O)[C@@H]1O`, the IC50 (Human betaherpesvirus 5 [1]) is reported as 18 µM, the IC50 (Human betaherpesvirus 5 [2]; Human betaherpesvirus 5) is reported as 2.6 µM and the IC50 (Human betaherpesvirus 5 [3]) is reported as 1.8 µM. The IC90 (Human betaherpesvirus 5 [4]) was 1.4 µM, the IC50 (Homo sapiens) was 190 µM and the IC50 (KB) was > 100 µM. The IC90 (Human betaherpesvirus 5 [5]) was 3.4 µM and the IC50 (Human alphaherpesvirus 1 [6]) was > 100 µM.

For `CCCNc1nc2cc(Cl)c(Cl)cc2n1[C@@H]1O[C@@H](CO)[C@@H](O)[C@H]1O`, the IC50 (Human betaherpesvirus 5 [1]; Human betaherpesvirus 5) was > 100 µM, the IC50 (Human betaherpesvirus 5 [2]; Human betaherpesvirus 5) was 11 µM and the IC50 (Homo sapiens) was > 100 µM. For the same compound, the IC50 (KB) was > 100 µM, the IC90 (Human betaherpesvirus 5 [5]) was 19 µM and the IC50 (Human alphaherpesvirus 1 [6]) was > 100 µM.

`OC[C@H]1O[C@H](n2c(Br)nc3cc(Cl)c(Cl)cc32)[C@@H](O)[C@H]1O` (stereo in doubt; 4a) was tested, and the IC50 (Human betaherpesvirus 5 [7]) was 2.8 µM, the IC50 (Human betaherpesvirus 5 [2]) was 0.8 µM and the IC50 (Human alphaherpesvirus 1 [8]) was > 100 µM. For the same compound, the IC90 (Human betaherpesvirus 5 [5]) was 0.8 µM.

`O=C(O)P(=O)(O)O` [FOSCARNET] was tested, and the IC50 (Homo sapiens) was > 100 µM.

In the case of `OC[C@H]1O[C@H](n2c(Cl)nc3cc(Cl)c(Cl)cc32)[C@@H](O)[C@H]1O`, the IC50 (Human betaherpesvirus 5 [1]; Human betaherpesvirus 5) is reported as 18 µM, the IC50 (Human betaherpesvirus 5 [2]; Human betaherpesvirus 5) is reported as 9 µM and the IC50 (Homo sapiens) is reported as > 100 µM. For the same compound, the IC50 (KB) was > 100 µM, the IC90 (Human betaherpesvirus 5 [5]) was > 100 µM and the IC50 (Human alphaherpesvirus 1 [6]) was 90 µM.

For `CNc1nc2cc(Cl)c(Cl)cc2n1[C@@H]1O[C@@H](CO)[C@@H](O)[C@H]1O`, the IC50 (Human betaherpesvirus 5 [1]; Human betaherpesvirus 5) was > 100 µM, the IC50 (Homo sapiens) was > 100 µM and the IC50 (KB) was > 100 µM. For the same compound, the IC50 (Human alphaherpesvirus 1 [6]) was > 100 µM.

With `CSc1nc2cc(Cl)c(Cl)cc2n1[C@@H]1O[C@H](CO)[C@@H](O)[C@H]1O` the IC50 (Human betaherpesvirus 5 [1]; Human betaherpesvirus 5) was > 100 µM, the IC50 (Homo sapiens) was > 100 µM and the IC50 (KB) was > 100 µM. The IC90 (Human betaherpesvirus 5 [5]) was > 100 µM and the IC50 (Human alphaherpesvirus 1 [6]) was > 100 µM.

For `OC[C@@H]1O[C@@H](n2c(S)nc3cc(Cl)c(Cl)cc32)[C@H](O)[C@@H]1O`, the IC50 (Human betaherpesvirus 5 [1]; Human betaherpesvirus 5) was > 100 µM, the IC50 (Homo sapiens) was > 100 µM and the IC50 (KB) was > 100 µM. For the same compound, the IC90 (Human betaherpesvirus 5 [5]) was > 100 µM and the IC50 (Human alphaherpesvirus 1 [6]) was > 100 µM.

`C[C@@H]1O[C@@H](n2c(Cl)nc3cc(Cl)c(Cl)cc32)[C@H](O)[C@@H]1O` gave an IC50 (Human betaherpesvirus 5 [1]; Human betaherpesvirus 5) of 0.2 µM, an IC50 (Homo sapiens) of 32 µM and an IC50 (KB) of 60 µM. It also gave an IC90 (Human betaherpesvirus 5 [5]) of 0.2 µM and an IC50 (Human alphaherpesvirus 1 [6]) of 20 µM.

`C[C@@H]1O[C@@H](n2c(Br)nc3cc(Cl)c(Cl)cc32)[C@H](O)[C@@H]1O` showed an IC50 (Human betaherpesvirus 5 [1]; Human betaherpesvirus 5) of 0.4 µM, an IC50 (Homo sapiens) of 32 µM and an IC50 (KB) of 60 µM. The IC90 (Human betaherpesvirus 5 [5]) was 2 µM and the IC50 (Human alphaherpesvirus 1 [6]) was > 100 µM.

In the case of `CCCNc1nc2cc(Cl)c(Cl)cc2n1[C@@H]1O[C@@H](C)[C@@H](O)[C@H]1O`, the IC50 (Human betaherpesvirus 5 [1]; Human betaherpesvirus 5) is reported as 32 µM, the IC50 (Homo sapiens) is reported as 100 µM and the IC50 (KB) is reported as 65 µM. For the same compound, the IC90 (Human betaherpesvirus 5 [5]) was 2.8 µM and the IC50 (Human alphaherpesvirus 1 [6]) was > 100 µM.

`Nc1nc2c(ncn2COC(CO)CO)c(=O)[nH]1` [GANCICLOVIR] was tested, and the IC90 (Human betaherpesvirus 5 [4]) was 1.6 µM, the IC50 (Homo sapiens) was > 100 µM and the IC50 (KB) was > 100 µM.

`C[C@H]1O[C@@H](n2c(Cl)nc3cc(Cl)c(Cl)cc32)[C@H](O)[C@@H]1O` was tested, and the IC50 (Human betaherpesvirus 5 [1]; Human betaherpesvirus 5) was 32 µM, the IC50 (Homo sapiens) was 45 µM and the IC50 (KB) was 75 µM. The IC90 (Human betaherpesvirus 5 [5]) was 8 µM and the IC50 (Human alphaherpesvirus 1 [6]) was 60 µM.

For `OC[C@H]1O[C@@H](n2c(S)nc3cc(Cl)c(Cl)cc32)[C@H](O)[C@@H]1O`, the IC50 (Human betaherpesvirus 5 [1]; Human betaherpesvirus 5) was > 100 µM, the IC50 (Homo sapiens) was > 100 µM and the IC50 (KB) was > 100 µM. For the same compound, the IC90 (Human betaherpesvirus 5 [5]) was > 100 µM and the IC50 (Human alphaherpesvirus 1 [6]) was > 100 µM.

With `CNc1nc2cc(Cl)c(Cl)cc2n1[C@@H]1O[C@H](CO)[C@@H](O)[C@H]1O` the IC50 (Human betaherpesvirus 5 [1]; Human betaherpesvirus 5) was > 100 µM, the IC50 (Homo sapiens) was > 100 µM and the IC50 (KB) was > 100 µM. The IC90 (Human betaherpesvirus 5 [5]) was > 100 µM and the IC50 (Human alphaherpesvirus 1 [6]) was > 100 µM.

For `CCCNc1nc2cc(Cl)c(Cl)cc2n1[C@@H]1O[C@H](C)[C@@H](O)[C@H]1O`, the IC50 (Human betaherpesvirus 5 [1]; Human betaherpesvirus 5) was 10 µM, the IC50 (Homo sapiens) was > 100 µM and the IC90 (Human betaherpesvirus 5 [5]) was 2 µM.

Work on `OC[C@H]1O[C@H](n2c(Br)nc3cc(Cl)c(Cl)cc32)[C@@H](O)[C@H]1O` (stereo in doubt; 4b) yielded an IC50 (Human betaherpesvirus 5 [1]; Human betaherpesvirus 5) of 6 µM, an IC50 (Human betaherpesvirus 5 [2]) of 4.2 µM and an IC90 (Human betaherpesvirus 5 [9]) of 65 µM. For the same compound, the IC50 (Homo sapiens) was > 100 µM, the IC50 (KB) was > 100 µM and the IC50 (Human alphaherpesvirus 1 [10]) was 50 µM.

For `C[C@H]1O[C@@H](n2c(Br)nc3cc(Cl)c(Cl)cc32)[C@H](O)[C@@H]1O`, the IC50 (Human betaherpesvirus 5 [1]; Human betaherpesvirus 5) was 32 µM, the IC50 (Homo sapiens) was 100 µM and the IC50 (KB) was > 100 µM. The IC90 (Human betaherpesvirus 5 [5]) was 12 µM and the IC50 (Human alphaherpesvirus 1 [6]) was 50 µM.

In the case of `CSc1nc2cc(Cl)c(Cl)cc2n1[C@@H]1O[C@@H](CO)[C@@H](O)[C@H]1O`, the IC50 (Human betaherpesvirus 5 [1]; Human betaherpesvirus 5) is reported as > 100 µM, the IC50 (Homo sapiens) is reported as > 100 µM and the IC50 (KB) is reported as > 100 µM. The IC50 (Human alphaherpesvirus 1 [6]) was > 100 µM.

In the case of `CCCNc1nc2cc(Cl)c(Cl)cc2n1[C@@H]1O[C@H](CO)[C@@H](O)[C@H]1O`, the IC50 (Human betaherpesvirus 5 [1]; Human betaherpesvirus 5) is reported as 60 µM, the IC50 (Human betaherpesvirus 5 [2]; Human betaherpesvirus 5) is reported as 32 µM and the IC50 (Homo sapiens) is reported as > 100 µM. The IC50 (KB) was > 100 µM, the IC90 (Human betaherpesvirus 5 [5]) was 17 µM and the IC50 (Human alphaherpesvirus 1 [6]) was > 100 µM.
